We go through five compounds from ChEMBL document CHEMBL1128459, “Characterization of potent and selective antagonists at postsynaptic 5-HT1A receptors in a series of N4-substituted arylpiperazines” (J Med Chem, 1995).

A short description of experiment [1]: Ratio of MED (agonist) to that of MED (antagonist) values. It counts as functional. Put shortly:
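The MED for inducing hypothermia alone was divided by the MED for blocking 8-OH-DPAT (0.16 mg/kg sc) hypothermia. Both MEDs came from sc dosing in male Wistar rats and were tested against vehicle by ANOVA with Dunnett's test, P < 0.05.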

Experiment [2] addresses D(2) dopamine receptor (Rattus norvegicus) (UniProt P61169).
For experiment [3], the species on record is Rattus norvegicus. As to the kind of experiment: Maximum agonist effect (% effect) expressed relative to 8-hydroxy-DPAT (100%). In kind it is functional. Put shortly: (§1)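 In the rat rectal-temperature model (sc dosing, 8-OH-DPAT 0.16 mg/kg sc for antagonism), the maximal percentage of induced hypothermia (agonist) and of block of 8-OH-DPAT hypothermia (antagonist) was recorded. Each value is given with the dose at which it was reached.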

In experiment [4] the test system is Rattus norvegicus. As to the kind of experiment: Compound after subcutaneous administration was evaluated for antagonist activity against hypothermia induced by 8-hydroxy -DPAT in rat. It counts as functional. The settings on record: sc, read-out: ID50 (the source's name). Put shortly: (§2)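 Male Wistar rats (200-220 g) had rectal temperature taken, then received the test drug sc in distilled water (1.0 mL/kg). After 30 min they got 8-OH-DPAT 0.16 mg/kg sc, and temperature was remeasured 30 min later. Change from basal was scored.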

Experiment [5] has as its target Serotonin 1a (5-HT1a) receptor/Adrenergic receptor alpha-1 (Rattus norvegicus) (UniProt P15823+P23944+P43140+P19327). As to the kind of experiment: Ki ratio measured as the Ki values of alpha-1 adrenergic receptor to that of 5-hydroxytryptamine 1A receptor. It counts as protein assay.
Experiment [6] has as its target T1, Adrenergic receptor alpha-1 (Rattus norvegicus, UniProt P15823+P23944+P43140).
T1 sequence (P15823 whole entry): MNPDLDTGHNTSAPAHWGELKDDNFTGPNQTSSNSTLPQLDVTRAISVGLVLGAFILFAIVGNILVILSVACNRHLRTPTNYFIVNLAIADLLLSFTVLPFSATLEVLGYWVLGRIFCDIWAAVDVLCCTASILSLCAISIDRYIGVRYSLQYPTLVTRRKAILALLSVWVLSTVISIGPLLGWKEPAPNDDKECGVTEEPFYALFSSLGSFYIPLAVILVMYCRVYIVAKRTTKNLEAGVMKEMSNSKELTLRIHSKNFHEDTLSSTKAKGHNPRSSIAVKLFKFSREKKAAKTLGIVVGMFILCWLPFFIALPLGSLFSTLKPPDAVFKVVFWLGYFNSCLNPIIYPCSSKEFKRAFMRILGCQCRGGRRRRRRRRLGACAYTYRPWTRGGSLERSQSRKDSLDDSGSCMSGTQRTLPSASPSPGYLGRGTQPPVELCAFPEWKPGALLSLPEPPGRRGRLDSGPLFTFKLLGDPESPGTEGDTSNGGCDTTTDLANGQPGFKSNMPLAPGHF
T1 sequence (P23944 whole entry): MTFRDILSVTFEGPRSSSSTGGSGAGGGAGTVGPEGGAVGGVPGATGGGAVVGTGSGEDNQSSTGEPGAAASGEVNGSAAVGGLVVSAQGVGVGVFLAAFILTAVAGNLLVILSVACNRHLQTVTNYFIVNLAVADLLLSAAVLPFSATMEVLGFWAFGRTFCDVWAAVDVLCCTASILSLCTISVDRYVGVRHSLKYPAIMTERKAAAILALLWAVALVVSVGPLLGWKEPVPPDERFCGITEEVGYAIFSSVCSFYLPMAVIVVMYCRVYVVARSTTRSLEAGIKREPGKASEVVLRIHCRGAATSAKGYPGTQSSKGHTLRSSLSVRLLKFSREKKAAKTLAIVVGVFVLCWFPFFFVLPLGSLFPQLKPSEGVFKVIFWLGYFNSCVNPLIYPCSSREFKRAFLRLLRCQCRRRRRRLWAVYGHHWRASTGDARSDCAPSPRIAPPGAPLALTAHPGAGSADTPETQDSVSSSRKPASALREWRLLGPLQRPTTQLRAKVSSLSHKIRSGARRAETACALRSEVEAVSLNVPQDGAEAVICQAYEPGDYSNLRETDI
T1 sequence (P43140 whole entry): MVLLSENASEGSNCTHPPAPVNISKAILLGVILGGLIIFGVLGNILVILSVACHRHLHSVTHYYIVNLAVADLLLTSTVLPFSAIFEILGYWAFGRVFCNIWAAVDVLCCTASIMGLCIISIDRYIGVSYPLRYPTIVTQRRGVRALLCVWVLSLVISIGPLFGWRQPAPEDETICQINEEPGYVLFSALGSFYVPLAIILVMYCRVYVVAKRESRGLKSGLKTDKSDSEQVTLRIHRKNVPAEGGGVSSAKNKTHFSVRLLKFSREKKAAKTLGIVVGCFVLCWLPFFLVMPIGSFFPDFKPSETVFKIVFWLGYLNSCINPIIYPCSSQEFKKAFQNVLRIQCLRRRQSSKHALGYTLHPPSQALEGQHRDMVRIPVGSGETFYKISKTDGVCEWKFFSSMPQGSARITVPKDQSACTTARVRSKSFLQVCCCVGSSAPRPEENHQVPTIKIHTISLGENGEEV
As to the kind of experiment: In vitro binding affinity towards Alpha-1 adrenergic receptor in rat cortex was determined using [3H]prazosin as radioligand. Put shortly: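 Rat frontal cortex membranes (1/80 wt/vol), no preincubation, in 50 mM Tris pH 7.6 with 4 mM CaCl2 and 0.1% ascorbic acid. Ligand 0.2 nM [3H]prazosin, with phentolamine for nonspecific binding. Incubation 60 min at 25 °C, then filtration. IC50 obtained by regression and converted to pKi with radioligand Kd from saturation experiments.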

For experiment [7], the system named is Rattus norvegicus. As to the kind of experiment: Minimum effective antagonist dose administered subcutaneously. It counts as functional. Particulars: sc, read-out: MED. The method in brief: as §2
Experiment [8] concerns the target T2, 5-hydroxytryptamine receptor 1A (Rattus norvegicus, UniProt P19327).
T2 sequence (P19327 whole entry): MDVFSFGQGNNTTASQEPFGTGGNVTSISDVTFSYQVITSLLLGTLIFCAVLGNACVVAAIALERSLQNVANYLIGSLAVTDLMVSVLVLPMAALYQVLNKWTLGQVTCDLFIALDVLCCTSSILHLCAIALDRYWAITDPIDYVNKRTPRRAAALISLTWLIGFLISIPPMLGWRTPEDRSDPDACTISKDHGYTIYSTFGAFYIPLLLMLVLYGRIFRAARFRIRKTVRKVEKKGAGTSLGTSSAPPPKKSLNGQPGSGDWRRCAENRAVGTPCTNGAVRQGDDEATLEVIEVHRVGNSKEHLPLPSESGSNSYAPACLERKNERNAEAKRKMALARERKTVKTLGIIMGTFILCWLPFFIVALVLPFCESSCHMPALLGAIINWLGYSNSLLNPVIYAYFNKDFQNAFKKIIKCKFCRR
As to the kind of experiment: Binding affinity at 5-hydroxytryptamine 1A receptor. Put shortly: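 Rat hippocampal membranes (1/100 wt/vol) in 50 mM Tris pH 7.7 with 4 mM CaCl2, 0.1% ascorbic acid and pargyline. Membranes were spun at 25000g, preincubated 30 min at 37 °C and respun, then incubated with 0.4 nM [3H]-8-OH-DPAT for 30 min at 25 °C. 5-HT defined nonspecific binding, and samples were filtered on PEI-soaked GF/B. IC50 came from regression; pKi = −log[IC50/(1+[L]/Kd)].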

In experiment [9] the test system is Rattus norvegicus. As to the kind of experiment: Minimum effective agonist dose administered subcutaneously. It counts as functional. Particulars: sc, read-out: MED. Put shortly: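 Male Wistar rats (200-220 g) were given the test drug alone sc in water (1.0 mL/kg), with vehicle reinjected at 30 min. Rectal temperature change from basal was measured 60 min after the first injection. MED for hypothermia was set against vehicle by ANOVA with Dunnett's test, P < 0.05.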

Experiment [10] has as its target T3, D(2) dopamine receptor (Rattus norvegicus, UniProt P61169). As to the kind of experiment: In vitro binding affinity towards Dopamine receptor D2 in rat striatum was determined using [3H]-spiperone as radioligand. In kind it is tissue-based. The method in brief: (§3)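 Rat striatal membranes (1/300 wt/vol), no preincubation, in 50 mM Tris pH 7.4 with CaCl2, ascorbic acid, 5 mM KCl, 1 mM MgCl2 and 120 mM NaCl. Ligand 0.2 nM [3H]spiperone, with 100 nM ketanserin masking 5-HT2A sites; raclopride defined nonspecific binding. Incubation 30 min at 37 °C, then filtration. pKi derived from regression-based IC50.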

Experiment [11] is filed under the species Rattus norvegicus. As to the kind of experiment: Maximum antagonist effect (% effect) expressed relative to 8-hydroxy-DPAT (100%). It counts as functional. The method in brief: as §1
The target of experiment [12] is 5-hydroxytryptamine receptor 1B (Rattus norvegicus, UniProt P28564). As to the kind of experiment: Binding affinity at 5-hydroxytryptamine 1B receptor. The method in brief: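 Rat frontal cortex membranes (1/40 wt/vol) were homogenized in 50 mM Tris pH 7.7 with pargyline, 4 mM CaCl2 and 0.1% ascorbic acid, then preincubated for 30 min at 37 °C. Labelled with 2.0 nM [3H]-5-HT, with 100 nM 8-OH-DPAT and 100 nM mesulergine masking 5-HT1A/5-HT2A sites; 5-CT defined nonspecific binding.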
5-hydroxytryptamine receptor 1B, sequence (P28564 whole entry): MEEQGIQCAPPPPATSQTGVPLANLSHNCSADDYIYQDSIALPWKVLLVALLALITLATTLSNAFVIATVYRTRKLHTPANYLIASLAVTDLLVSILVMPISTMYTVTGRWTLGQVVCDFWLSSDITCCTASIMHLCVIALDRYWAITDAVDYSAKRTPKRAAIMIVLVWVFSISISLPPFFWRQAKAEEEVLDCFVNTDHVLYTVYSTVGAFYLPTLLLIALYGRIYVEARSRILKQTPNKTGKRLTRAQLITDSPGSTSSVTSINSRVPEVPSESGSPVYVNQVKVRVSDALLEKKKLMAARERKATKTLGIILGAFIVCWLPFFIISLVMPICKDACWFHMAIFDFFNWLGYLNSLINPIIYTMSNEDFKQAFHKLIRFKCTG

In experiment [13] the target is 5-hydroxytryptamine receptor 1A (Rattus norvegicus) (UniProt P19327). As to the kind of experiment: Ki ratio measured as the Ki values of dopamine receptor to that of 5-hydroxytryptamine 1A receptor.
Experiment [14] concerns the target T3, D(2) dopamine receptor. As to the kind of experiment: In vitro binding affinity towards dopamine D2 receptor in rat striatum was determined using [3H]-spiperone as radioligand. It counts as tissue-based. The method in brief:
as §3

The target of experiment [15] is D(2) dopamine receptor (Rattus norvegicus) (UniProt P61169). As to the kind of experiment: Inhibitory activity against methyl-phenidate-induced gnawing at dopamine D2 receptor in rat. Put shortly: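 Male Wistar rats (200-220 g) received the test drug sc in water (1.0 mL/kg), then methylphenidate 40.0 mg/kg ip 30 min later. Observation began 30 min after that. Gnawing bouts were counted in 10 s per minute (maximum 10) by a blinded observer.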
D(2) dopamine receptor (Rattus norvegicus), sequence (P61169 whole entry): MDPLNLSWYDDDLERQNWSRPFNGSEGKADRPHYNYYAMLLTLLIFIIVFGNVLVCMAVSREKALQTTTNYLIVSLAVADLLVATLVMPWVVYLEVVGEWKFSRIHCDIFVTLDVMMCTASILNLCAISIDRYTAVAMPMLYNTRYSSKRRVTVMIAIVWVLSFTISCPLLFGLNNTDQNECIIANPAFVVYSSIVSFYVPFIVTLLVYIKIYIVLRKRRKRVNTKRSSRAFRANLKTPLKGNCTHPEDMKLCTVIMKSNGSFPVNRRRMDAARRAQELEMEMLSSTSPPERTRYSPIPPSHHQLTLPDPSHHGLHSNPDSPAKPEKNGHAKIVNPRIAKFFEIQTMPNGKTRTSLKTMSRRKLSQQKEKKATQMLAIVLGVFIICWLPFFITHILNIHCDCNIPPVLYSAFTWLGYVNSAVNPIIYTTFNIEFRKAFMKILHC

In experiment [16] the target is T3, D(2) dopamine receptor. As to the kind of experiment: In vitro binding affinity towards Dopamine receptor D2 in rat striatum was determined using [3H]spiperone as radioligand. It counts as tissue-based. The method in brief: as §3

Bounds are passed on as bounds.

T3 sequence (P61169 whole entry): as above

As for `c1ccc2c(c1)CCC2CN1CCN(c2cccc3c2OCCO3)CC1` (centres undefined), in [1], the Ratio stood at 15.8. In experiment [2], the ID50 was above 40 mg/kg. Besides, the Max effect in experiment [3] was determined as 43%; in experiment [11] it was 63%. Besides, the ED50 in [4] stood at 1.32 mg/kg. Moreover, the Ki ratio came to 18.6 in experiment [5] and 43.6 in experiment [13]. In addition, in experiment [6], the “Log Ki” value is -7.75. Also, the minimal effective dose in experiment [7] was 0.63 mg/kg; in experiment [9], 10 mg/kg. The Ki (commonly a dissociation constant, usually derived from enzyme kinetics or from competition with a known ligand) in experiment [8] was 0.00174 µM; in [10], 0.0417 µM; in experiment [12], 0.2 µM.

On to `COc1cc2c(cc1OC)C(CCN1CCN(c3cccc4c3OCCO4)CC1)CC2` (centres undefined), for which the Ratio in experiment [1] is above 16. Besides, the ID50 in experiment [2] is 40 mg/kg. Also, the Max effect was found to be 12% in [3] and 84% in experiment [11]. Further, in [4], the ED50 stood at 0.86 mg/kg. For the same compound, the Ki ratio in [5] is 9.8. Besides, the “Log Ki” value in [6] is on record as -7.81. Also, the minimal effective dose in experiment [7] was 2.5 mg/kg; in experiment [9], above 40 mg/kg. The Ki in experiment [8] was 0.00158 µM; in [12] it was 0.676 µM; in experiment [14], 0.132 µM.

For the compound `Clc1cccc2c1CC2CCN1CCN(c2cccc3c2OCCO3)CC1` (centres undefined), the Ratio in experiment [1] was determined as 32. The ID50 in experiment [2] is above 40 mg/kg. Moreover, the Max effect in [3] is recorded as 52%; in experiment [11], 96%. The ED50 in experiment [4] stood at 1.13 mg/kg. The Ki ratio in [5] is 28.8. Further, the “Log Ki” value in [6] is -7.19. For the same compound, the figures for the minimal effective dose in experiment [7] and in experiment [9] were 1.25 mg/kg and 40 mg/kg, respectively. The results for the Ki in [8], in [12] and in experiment [14] were 0.00224 µM, 0.708 µM and 0.0603 µM, respectively.

For the compound `Clc1cccc2c1CC2CN1CCN(c2cccc3c2OCCO3)CC1` (centres undefined), in experiment [1], the Ratio was 63.5. The compound further registered an ID50 in [15] above 40 mg/kg. The Max effect stood at 0% in experiment [3] and 100% in [11]. Also, the ED50 in experiment [4] worked out at 0.8 mg/kg. In addition, the figures for the minimal effective dose in experiment [7] and in experiment [9] were 0.63 mg/kg and 40 mg/kg, respectively. Also, the Ki is 0.00398 µM in experiment [8] and 0.55 µM in experiment [12].

Consider `c1ccc2c(c1)CC2CCCCN1CCN(c2cccc3c2OCCO3)CC1` (centres undefined), for which the Ratio in experiment [1] is above 2. The same compound displayed an ID50 in experiment [2] above 40 mg/kg. Also, the Max effect is 0% in experiment [3] and 88% in experiment [11]. Moreover, the ED50 in experiment [4] was found to be 1.43 mg/kg. Besides, the figures for the Ki ratio in experiment [5] and in experiment [13] were 17.8 and 12.5, respectively. In experiment [6], the “Log Ki” value is given as -7.56. Besides, the results for the minimal effective dose in experiment [7] and in experiment [9] were 5 mg/kg and above 10 mg/kg, respectively. The Ki is 0.00129 µM in experiment [8], 0.631 µM in experiment [12] and 0.0195 µM in experiment [16].
